Consider three compounds from publication PMC3276691 (Journal of Medicinal Chemistry, 2012).

Molecules are shown by their SMILES.

Test [1] concerns human peripheral blood mononuclear cells. Nature of the test: IFN-α induction in human PBMCs. It counts as cell-based. The settings on record: hPBMCs, 12 h, graded concentrations. In outline: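 PBMCs from healthy donors, isolated by Ficoll-Hypaque gradient centrifugation and stimulated with graded concentrations of test compound for 12 h. Supernatants collected by centrifugation and diluted 1:20. IFN-α measured in triplicate by high-sensitivity human IFN-α-specific ELISA.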

The test system of test [2] is TLR8. In words: Schild plot analysis of inhibition of TLR8-induced activation. The settings on record: CL075 TLR8-specific agonist, checker-board format. It counts as cell-based, human.
Test [3] concerns TLR8. In words: Inhibition of TLR8-mediated cytokine and chemokine production in hPBMCs. The following applies: 12 h, proinflammatory cytokines (Fig. 4). It counts as cell-based, human.
Test [4] deals with TLR7. In words: Inhibition of TLR7-mediated cytokine and chemokine production in hPBMCs. It counts as cell-based. The following applies: Homo sapiens, 12 h, read-out: IC50, inhibition of TLR7-induced cytokine and chemokine release.
Test [5] concerns TLR7. In words: Schild plot analysis of inhibition of TLR7-induced activation. The following applies: imidazoquinoline TLR7-specific agonist, checker-board format. It counts as cell-based, human.

In the case of `CCCCc1nc2c(N)nc3ccccc3c2n1Cc1ccc(CNC(=O)CCCCCCCCCCC(=O)NCc2ccc(Cn3c(CCCC)nc4c(N)nc5ccccc5c43)cc2)cc1` [Compound 10c], in test [1], the IFN-α induction result is recorded as “most potent”.
The term IC50 denotes the concentration at which inhibition is half-maximal. Consider `Nc1nc2ccccc2c2c1nc(CCCc1nc3c(N)nc4ccccc4c3n1Cc1ccccc1)n2Cc1ccccc1` [Compound 4a, 2,2′-(propane-1,3-diyl)bis(1-benzyl-1H-imidazo[4,5-c]quinolin-4-amine)], for which the “Schild plot slope, TLR8 inhibition” value in test [2] was determined as 0.51. Moreover, the “Inhibition of TNF-α and IL-1β production” value in test [3] is on record as “potently inhibits”. The IC50 in test [4] was in the range of 50 to 300 nM. For the same compound, the “Schild plot slope, TLR7 inhibition” value in test [5] came out at 1.12.
Turning to `CCN(CC)CCCC(C)Nc1ccnc2cc(Cl)ccc12` (stereo not drawn) [Chloroquine, chloroquine, reference compound], the “Inhibition of TNF-α and IL-1β production” value in test [3] is “feeble inhibitor”.
